Results reported in ChEMBL document CHEMBL1938298, “Synthesis and characterization of [¹²⁵I]2-iodo N-[(S)-{(S)-1-methylpiperidin-2-yl}(phenyl)methyl]3-trifluoromethyl-benzamide as novel imaging probe for glycine transporter 1” (Bioorg Med Chem, 2011).
Active and inactive are the calls of the source. No cut-off for these calls is given here.

What was measured:
Blood = test: Drug uptake in ddY mouse blood at 11.1 kBq, iv after 180 min by gamma counting; assay type: ADME, organism-based; conditions: in vivo, 3 h
Procedure, shortened: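 Male ddY mice (6 weeks, 30–35 g) received about 11.1 kBq [125I]tracer in 0.1 mL i.v. via tail vein. Killed at set times, organs dissected and weighed, radioactivity gamma counted. Reported as % injected dose/g tissue, mean ± SD, n = 5–6.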

Mus musculus [1] = test: In vivo binding affinity to GlyT1 in ddY mouse brain medullary region at 33.3 kBq, iv after 60 mins in presence of SSR504734 2 mg/kg, iv administered 15 mins prior to compound administration relative to control; assay type: functional, organism-based; set-up: dose 2 mg/kg; conditions: Medulla of organ, tested as the 125I-labelled form
[2] = target: T1, Sodium- and chloride-dependent glycine transporter 1 (Rattus norvegicus) (UniProt P28572); test: Binding affinity to GlyT1 in rat brain striatum at 0.03 to 0.04 nM preincubated for 20 mins in binding buffer before compound addition measured after 30 mins by autoradiography in presence of 0.01 mM NMDA receptor glycine site antagonist L-701,324 relative to control; assay type: tissue-based; conditions: tested as the 125I-labelled form
T1 sequence (whole entry): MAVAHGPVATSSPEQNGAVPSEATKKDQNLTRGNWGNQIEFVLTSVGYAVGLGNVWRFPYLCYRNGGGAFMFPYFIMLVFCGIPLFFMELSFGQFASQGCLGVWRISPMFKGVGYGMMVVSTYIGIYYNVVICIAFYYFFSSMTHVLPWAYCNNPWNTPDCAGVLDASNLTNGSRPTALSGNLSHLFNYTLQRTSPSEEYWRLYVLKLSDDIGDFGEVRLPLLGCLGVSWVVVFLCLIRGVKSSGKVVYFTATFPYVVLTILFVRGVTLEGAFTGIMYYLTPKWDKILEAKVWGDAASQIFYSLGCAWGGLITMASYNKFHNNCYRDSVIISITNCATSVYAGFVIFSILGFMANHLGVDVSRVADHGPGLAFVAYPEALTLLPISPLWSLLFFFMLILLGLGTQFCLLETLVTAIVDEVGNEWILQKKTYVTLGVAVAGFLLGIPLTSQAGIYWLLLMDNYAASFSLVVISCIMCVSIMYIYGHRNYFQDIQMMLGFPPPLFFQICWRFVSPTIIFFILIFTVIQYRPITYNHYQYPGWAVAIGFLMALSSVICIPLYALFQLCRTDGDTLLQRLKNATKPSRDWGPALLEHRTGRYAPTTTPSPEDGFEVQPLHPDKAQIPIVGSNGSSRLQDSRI

[3] = target: T1, Sodium- and chloride-dependent glycine transporter 1 (Rattus norvegicus); test: Binding affinity to GlyT1 in rat brain corpus callosum at 0.03 to 0.04 nM preincubated for 20 mins in binding buffer before compound addition measured after 30 mins by autoradiography in presence of 0.01 mM NMDA receptor glycine site antagonist L-701,324 relative to control; assay type: tissue-based; conditions: tested as the 125I-labelled form
Procedure, shortened: (§1)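 Rat brain sagittal sections (20 µm) preincubated 20 min at 25 °C in Tris-HCl buffer pH 7.5 (NaCl, KCl, MgCl2, CaCl2), then 30 min at 25 °C with [125I] tracer (100 kBq, 0.03–0.04 nM) plus competitor (10 µM; glycine 1 or 10 mM). Cold washes, imaging plate 3 days, ROI PSL minus background per mm². % control from ≥triplicate slices, three rats.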

[4] = target: T1, Sodium- and chloride-dependent glycine transporter 1 (Rattus norvegicus); test: Binding affinity to GlyT1 in rat brain midbrain at 0.03 to 0.04 nM preincubated for 20 mins in binding buffer before compound addition measured after 30 mins by autoradiography in presence of GlyT1 inhibitor N-Me-SSR504734 relative to control; assay type: tissue-based; conditions: tested as the 125I-labelled form
[5] = target: T1, Sodium- and chloride-dependent glycine transporter 1 (Rattus norvegicus); test: Binding affinity to GlyT1 in rat brain midbrain at 0.03 to 0.04 nM preincubated for 20 mins in binding buffer before compound addition measured after 30 mins by autoradiography in presence of 0.01 mM GlyT1 inhibitor HPCP relative to control; assay type: tissue-based; conditions: tested as the 125I-labelled form; procedure, shortened: as §1
Mus musculus [6] = test: In vivo binding affinity to GlyT1 in ddY mouse brain striatum at 33.3 kBq, iv after 30 mins in presence of SSR504734 2 mg/kg, iv administered 15 mins prior to compound administration relative to control; assay type: functional, organism-based; set-up: dose 2 mg/kg; conditions: tested as the 125I-labelled form

| Drug uptake (Blood) [% ID/g] | Activity [2] [%] | Activity [3] [%] | Activity [4] [%] | Activity [5] [%] | Structure (SMILES) | Activity (Mus musculus [1]) | Activity (Mus musculus [6]) |
| --- | --- | --- | --- | --- | --- | --- | --- |
| 0.85 |  |  |  |  | CN1CCCC[C@H]1[C@@H](NC(=O)c1cccc(C(F)(F)F)c1[125I])c1ccccc1 |  |  |
|  | 96.8 | 92.5 | 25.3 | 19.7 | CN1CCCC[C@H]1[C@@H](NC(=O)c1cccc(C(F)(F)F)c1I)c1ccccc1 | inactive | inactive |
